Screens: PubChem, several laboratories
T cruzi repl – blocks replication of Trypanosoma cruzi | inhibition, % (no concentration beside the values) | T. cruzi beta-gal in NIH3T3, luminescence, 90 h | hit rate 1.4% among 300,000 | AID 1885;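 active = mean inhibition across valid replicates above about 55%, limit read from the data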;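 also: signal also drops with host cell toxicity which is not excluded here; 0% = plate median of DMSO wells and 100% = zero luminescence signal; higher percent means less beta-gal luminescence so fewer parasites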
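System – NIH/3T3 host cells with β-galactosidase reporter T. cruzi · Doses – single 50 nL compound addition per well in DMSO · Reagent – 5000 T. cruzi trypomastigotes/well · Medium – Low-serum DMEM with 2% FBS · Timing – ≥90 h infection period, 3 h prior cell attachment · Evaluation – parasite load inhibition, % · Technique – GalScreen luminescence, 60 min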
L major viab – Leishmania major promastigote growth inhibition. Leishmania major promastigotes, resazurin fluorescence viability. inhibition, % at 10 µM. hit rate 9% among 200,000. AID 1063; in the data active = inhibition above about 50%;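 also: promastigotes grown with compound for 44 hours at 28 °C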
Dynein cargo inh – dynein cargo transport inhibition. hit rate 0.47% among 220,000. z-score, hits read low. 3617.4 mouse cells, GR-EGFP nuclear translocation imaging; test concentration mostly 20 µM; stimulated with dexamethasone, 1 µM; hits give low values. AID 1381;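 active = plate z-score of nuclear minus cytoplasmic receptor signal below a set negative limit, without overly bright fluorescence or cell loss, cut at about -3.5 in these data, passing the limit was not always enough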;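 also: z-score of nuclear minus cytoplasmic ring GR-EGFP intensity difference per well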
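medium = tetracycline-free induction medium containing charcoal-stripped FBS | also added = 1.0 µM final dexamethasone stimulus | schedule = 48 h induction, 1 h compound, 30 min dex at 37 °C | technique = fixed, Hoechst-stained cells imaged at 10x for EGFP | measure = GR-EGFP nuclear translocation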
XBP1 UPR activ – activators of adaptive arm of unfolded protein response (XBP1); CHO-XBP1 luciferase reporter, IRE1-XBP1 UPR activation, luminescence; percent of tunicamycin response, DMSO as zero; activation, % at 20 µM; hit rate 0.33% among 330,000;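 active = versus positive control, 20 µM dose yields 30% or more activation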;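 also: 100% = tunicamycin at 10 µg/mL and 0% = DMSO only wells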
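Material – CHO cell line with stable XBP1 luciferase reporter · Buffer or medium – F12 plus 10% FBS · Compound – single point, 20 µM final compound, 1% DMSO · Schedule – 16-18 h cell attachment at 37 °C, then 6 h compound exposure · Signal – Steady-Glo luminescence read · Benchmarks – high control tunicamycin 10 µg/mL final, low control DMSO vehicle only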
CHOP inh – blocks CHOP induction under ER stress | CHO-K1 CHOP-promoter luciferase, tunicamycin-induced, 15-18 h | inhibition, % at 10 µM | hit rate 3.8% among 220,000;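 active = compounds that reduced the stress-induced luciferase reporter signal by more than about 70% of percent inhibition, limit read from the data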;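 also: 0% = tunicamycin plus vehicle and 100% = wells without tunicamycin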
CHOP UPR activ – activators of apoptotic arm of unfolded protein response (CHOP); CHO-CHOP luciferase reporter, UPR activation, luminescence; percent of tunicamycin response over DMSO baseline; activation, % at 10 µM; hit rate 0.34% among 330,000;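 active = at 10 µM dose, activation of 40% or more, normalized to positive control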;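 also: 100% = tunicamycin at 10 µg/mL and 0% = DMSO alone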
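assay system = CHO CHOP reporter cells | amount = 500 CHO-CHOP cells per well | buffer or medium = F12 with 10% FBS | incubation = 16-18 h cell attachment, then 6 h compound exposure, 37 °C | detection = luminescence read with Steady-Glo | read-out = percent activation relative to tunicamycin control | controls = tunicamycin high control, DMSO low control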
An asterisk follows results filed as active; . = not tested or not shown. The full list was thinned out, with hits kept by preference.

SMILES	T cruzi repl	L major viab	Dynein cargo inh	XBP1 UPR activ	CHOP inh	CHOP UPR activ
Cc1cc(N/N=C/c2cccc(F)c2)nc(NCc2ccccc2)n1	23	.	-0.15	1	-25	4
CC(CCC(=O)O)C1CCC2C3C(O)CC4CC(O)CCC4(C)C3CC(O)C12C (configuration not stated)	-7	.	.	-2	.	0
COc1ccc(-n2cnc3ccccc3c2=O)c([N+](=O)[O-])c1	-16	.	.	-2	.	0
CCn1c(CCNC(=O)c2ccc(OC)cc2)nnc1SCc1ccc(Cl)c(Cl)c1	17	93*	-0.32	.	41	.
CCC1CCCCN1CCNC(=O)C1CCN(S(=O)(=O)c2c(C)noc2C)CC1 (configuration not stated)	-2	77*	1.3	2	13	-1
Cn1cc(CN(CCCN2CCOCC2)C(=S)Nc2cccc(Cl)c2)c2ccccc21	23	80*	0.83	-2	-9	-1
O=C(COc1ccc2ccccc2c1)Nc1nnc(-c2ccco2)s1	1	.	-0.12	0	72*	2
O=C1CC(N2CCN(Cc3ccc4c(c3)OCO4)CC2)C(=O)N1CCc1ccccc1 (configuration not stated)	17	87*	-1.1	-2	32	-3
CCCCNC(=O)CCn1c(=O)c2ccccc2n(Cc2ccc(Cl)cc2)c1=O	8	57*	0.0082	4	87*	0
CC(=O)c1cn(N2CCCCC2)c(=O)[nH]c1=O	-5	.	.	-1	.	-1
COc1cccc(CN(Cc2ccco2)S(=O)(=O)c2ccc(S(=O)(=O)NCc3ccccc3)cc2)c1OC	.	97*	-0.071	0	19	2
COc1ccc(CCNC(=O)C2CCCN(Cc3nc(-c4ccccc4C)oc3C)C2)cc1OC (configuration not stated)	46	92*	0.82	2	30	0
O=C(CNc1cccc2ccccc12)N/N=C/c1ccc([N+](=O)[O-])o1	83*	99*	-0.19	-1	15	1
C#CC[N+]1(CC#Cc2ccccc2)CCCC1	-17	-7	-0.48	3	-5	1
CCn1c(COc2ccccc2)nnc1SCc1ccc(C#N)cc1	16	30	0.77	-4	3	-1
COc1ccc(Nc2cccccc2=O)cc1	1	-5	0.19	4	5	3
O=C1C2C3C=CC(C4CC34)C2C(=O)N1c1cccc2ccccc12 (configuration not stated)	7	.	.	-3	.	1
COc1ccc(C(=O)Nc2nc(-c3cccs3)c(NC(C)=O)s2)cc1	6	6	0.56	-2	-14	-1
Cc1nn(Cc2ccccc2)c2c1C(c1ccc(Cl)cc1)C(C#N)=C(N)O2 (configuration not stated)	-2	85*	-0.29	1	25	0
CC1=CCC2C(=O)N(CCc3c[nH]c4ccccc34)C(=O)C2C1 (configuration not stated)	12	98*	0.17	1	14	0
FC(F)(F)COc1nc(N/N=C/c2cccnc2)nc(N2CCCCC2c2ccccn2)n1 (configuration not stated)	59*	51*	-0.51	-2	5	0
Cc1cc(S(=O)(=O)N2CCCC(N(C)CCc3ccccn3)C2)c(C)s1 (configuration not stated)	24	.	.	-3	.	-1
COC(=O)c1cc(=O)n(-c2ccc(C(F)(F)F)cc2)[nH]1	-4	.	-0.55	1	30	-2
N#Cc1c(SCC(N)=O)nc2c(c1-c1ccc(OCc3ccccc3)cc1)CCCC2	.	37	-0.54	.	.	.
COc1nccc(NCc2ccccc2)c1C#N	-12	.	.	-2	.	1
